DNMT1 block – inhibitors of human DNMT1; P26358; DNMT1 molecular beacon, Hinp1I cleavage, fluorescence; inhibition (reported as % activation of signal), % at 10 µM; 360,000 compounds, 0.83% hits; in the data active = inhibition above about 50%
LMPTP inh – blocks human LMPTP phosphatase. P24666. inhibition, % at 20 µM. recombinant LMPTP-A, OMFP fluorogenic substrate, fluorescence intensity. 360,000 compounds, 0.22% hits;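 active = compounds that cut the enzyme signal by at least half of the control window in the single-dose screen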;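 note: plate controls were DMSO wells with enzyme plus substrate for no effect and substrate without enzyme for full effect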
Target sequence (P24666 whole entry, looked up): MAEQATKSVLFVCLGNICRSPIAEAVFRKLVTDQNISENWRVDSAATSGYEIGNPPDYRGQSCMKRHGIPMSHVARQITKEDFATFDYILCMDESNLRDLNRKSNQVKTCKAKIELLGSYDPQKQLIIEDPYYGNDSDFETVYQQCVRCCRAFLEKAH
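Assay system: LMPTP-A, protein tyrosine phosphatase of low molecular weight / Medium: pH 6.0 Bis-Tris buffer with DTT and Triton X-100 / Schedule: 50 min enzyme reaction at room temperature, protected from light / Measured by: endpoint fluorescence intensity from OMFP dephosphorylation / Read-out basis: % inhibition relative to no-enzyme and uninhibited control wells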
Scp-1 inhibitor – Scp-1 (human) phosphatase inhibition; Q9GZU7; Recombinant Scp1, phosphopeptide, malachite green phosphate absorbance; inhibition, % at 20 µM; 340,000 compounds, 0.88% hits; AID 493091;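 active = inhibition above about 50% at 20 µM, limit read from the data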;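 note: plate controls were DMSO wells with enzyme for no effect and wells lacking enzyme for full effect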
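System: SCP-1 catalytic domain; Reagent: Phospho 17-mer peptide substrate; Doses: one concentration, 20 µM, with 1.0% DMSO; Incubation: 45 min room-temperature reaction, 5 min colour, 30 min stabiliser; Signal: Phosphate-binding colour reagent, absorbance read at 630 nm.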
SUMO1 PPI mod – SUMO1-SIM interaction modulation; inhibition, % at 20 µM; SUMO1 binding to a labelled peptide, TR-FRET, 1 h; AID 602429; P63165; 360,000 compounds, 0.33% hits; in the data active = inhibition above about 37%
Target sequence (P63165 whole entry, looked up): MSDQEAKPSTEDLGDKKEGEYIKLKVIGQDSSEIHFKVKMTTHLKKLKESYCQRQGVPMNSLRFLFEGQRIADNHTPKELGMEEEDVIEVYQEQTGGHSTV
Rpn11 block – inhibitors of human proteasome Rpn11; human 26S proteasome, Ub4-pepOG fluorescence polarization; 20S core pre-blocked with epoxomicin; AID 588493; inhibition, % at 20 µM; O00487; 360,000 compounds, 0.59% hits;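 active = inhibition at 20 µM, scaled to each plate's controls, above about 33%, limit read from the data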
Target sequence (O00487 whole entry, looked up): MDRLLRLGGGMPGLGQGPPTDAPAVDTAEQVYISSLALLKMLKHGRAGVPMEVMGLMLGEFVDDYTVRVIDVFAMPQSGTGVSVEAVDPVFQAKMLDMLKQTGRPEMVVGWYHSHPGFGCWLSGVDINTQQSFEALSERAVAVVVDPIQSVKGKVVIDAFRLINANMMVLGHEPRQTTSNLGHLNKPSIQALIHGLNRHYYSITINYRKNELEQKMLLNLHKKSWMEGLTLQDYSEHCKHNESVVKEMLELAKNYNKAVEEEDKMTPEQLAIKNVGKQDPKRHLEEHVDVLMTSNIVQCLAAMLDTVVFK
STEP inh – STEP (human) phosphatase inhibition; recombinant STEP, OMFP fluorogenic substrate, fluorescence; inhibition, % at 20 µM; 360,000 compounds, 0.25% hits; AID 588621;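 active = inhibition at 20 µM, scaled per plate between control wells, above about 37%, limit read from the data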;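 note: 0% = DMSO with enzyme and substrate and 100% = substrate only without enzyme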
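Measure: Control-normalized % inhibition with plate pattern correction | Test system: STEP phosphatase, cell-free reaction | Medium: pH 6.0 Bis-Tris with DTT and Tween 20 | Technique: Fluorescence, 480/540 nm | Times: Reaction 20 min, ambient temperature | Doses: Single compound dose of 20 µM, 1% DMSO final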
Scp1 confirm – confirmation of human Scp-1 phosphatase inhibitors | recombinant SCP-1 catalytic domain, phosphate release, malachite green absorbance | 2,500 compounds, 61% hits | inhibition, % at 20 µM | AID 540281 | shares compounds with Scp-1 inhibitor;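 note: plate controls were DMSO with enzyme for no effect and buffer wells lacking enzyme for full effect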
MG interference – counter-screen for Scp-1 inhibitors: colorimetric interference. shares compounds with Scp-1 inhibitor. Colorimetric interference counterscreen, malachite green absorbance 630 nm. apparent inhibition (interference), % at 20 µM. 2,500 tested, under 10 active. AID 540313;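 note: compounds added after enzyme reaction finished so only phosphate colour detection is probed; plate controls were DMSO wells with completed Scp-1 reaction for no effect and substrate wells lacking enzyme for full effect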
Scp-1 Tm shift – binds human Scp-1, shifting its melting temperature; shares compounds with Scp-1 inhibitor; Recombinant SCP1, Sypro Orange thermal shift Tm; thermal shift relative to vanadate control, % at 40 µM; 1,500 compounds, 25% hits; AID 540329;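 active = substances whose mean melting-temperature shift, as a percentage of the reference inhibitor's shift, reaches about 5.3%, limit read from the data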;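 note: 0% = Tm of DMSO wells and 100% = Tm with sodium orthovanadate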
Numbers without * were called inactive; . = not tested or not shown. Only some compounds are listed: those with a hit (about 2.3% of all), similar ones and a draw of the others.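 Rule for the calls, unless noted: active = inhibition of at least 30% at 20 µM; inactive = the rest.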

SMILES	DNMT1 block	LMPTP inh	Scp-1 inhibitor	SUMO1 PPI mod	Rpn11 block	STEP inh	Scp1 confirm	MG interference	others
Cc1ccccc1NC(=O)CN1C(=O)N/C(=C\c2ccccc2OCc2ccc(C(=O)O)cc2)C1=O	29	36	103*	-13	9	3	83*	-13	Scp-1 Tm shift=-487
Cc1ccc(NC(=O)CCCCCC2NC(=O)NC2C)cc1 (configuration not stated)	0	0	-3	2	-3	1	11	4
Cc1cccc(NC(=O)CNC(=O)CSc2nnc(C(F)(F)F)n2C)c1C	4	-1	-3	2	-1	-2	.	.
O=C(CC12CC3CC(CC(C3)C1)C2)NC(=S)Nc1ccc(CN2CCOCC2)cc1	-2	0	-6	-3	5	1	.	.
O=C(NCCN1CCNC1=O)C1CCC(=O)N(CCc2ccccc2)C1 (configuration not stated)	1	1	-8	0	2	0	-16	-12
CC(C)NC(=O)Nc1ccc2c(c1)C(=O)N([C@H](C)CO)C[C@H](C)[C@@H](CN(C)C(=O)Nc1ccc3c(c1)OCO3)O2	-1	-1	62*	1	5	0	-7	-17
COc1ccc(NC(=O)c2ccccc2OCc2ccc(F)cc2)c(OC)c1	-11	8	-15	5	3	2	.	.
COc1ccc(Nc2ccc(Nc3ccc(OC)cc3)nn2)cc1	-6	1	3	-7	-9	0	.	.
CC(C)C(=O)Nc1ccc(NC(=O)c2cccc3c(Br)cccc23)cc1	2	-1	-9	2	-6	-3	.	.
C[C@H](CO)N1C[C@H](C)[C@@H](CN(C)S(=O)(=O)c2ccccc2)Oc2ccc(NC(=O)Nc3ccccc3)cc2C1=O	-8	0	59*	3	2	-2	5	-5
O=c1[nH]c2cc3c(cc2cc1CN(Cc1cccnc1)Cc1nnnn1Cc1ccco1)OCCO3	8	47	84*	16	12	3	12	-13
O=C(N/N=C/c1ccc(-c2cccc([N+](=O)[O-])c2)o1)c1ccccc1O	-1	14	74*	-3	-2	9	77*	-10	Scp-1 Tm shift=9.2*
O=C(NCCc1cccs1)c1ccc(Cl)cc1	0	0	-7	0	5	-2	.	.
COc1ccc(S(=O)(=O)N(C)C[C@H]2Oc3c(NC(=O)Nc4c(C)noc4C)cccc3C(=O)N([C@@H](C)CO)C[C@H]2C)cc1	-3	-2	56*	0	4	0	1	-16
CCOc1ccc(NC(=S)N2CCN(C/C=C/c3ccccc3)CC2)cc1	-2	0	1	1	2	21	.	.
CC1(C)CC(CCC(=O)NC(=S)Nc2ccccc2Cl)C(=O)O1 (configuration not stated)	2	-1	-9	3	2	-1	-10	-16
C[C@@H]1CN([C@@H](C)CO)C(=O)c2cc(NS(C)(=O)=O)ccc2O[C@@H]1CN(C)S(=O)(=O)c1ccccc1	1	0	50*	-7	-2	1	9	-22
CC[n+]1c(/C=C/C=C/N(C(C)=O)c2ccccc2)sc2cc(OC)ccc21	.	.	61*	.	.	.	.	.
COc1ccc(NC(=O)CS(=O)CC(=O)Nc2ccc(NC(C)=O)cc2)cc1 (configuration not stated)	7	0	79*	6	12	41*	68*	-7	Scp-1 Tm shift=-3
C/C(N)=C(/C#N)C(=O)CSc1nnc(NC(C)C)s1	37	17	91*	7	-21	6	64*	-10	Scp-1 Tm shift=-2
CN(C)C(=O)CN1c2cccc3cccc(c23)S1(=O)=O	-2	1	-7	-3	-2	2	.	.
COc1cc(-c2nnc(COC(=O)c3ccc(C)o3)o2)cc(OC)c1OC	36	6	59*	8	-5	13	47*	1	Scp-1 Tm shift=-3
CC1=CC(=O)C2=C(C)CCC3C(C)C(=O)OC3C12 (configuration not stated)	25	0	.	0	-10	-2	.	.
C=CCOCCN1C(=O)C2C3C=CC(C2C1=O)C1C2C(=O)N(CCOCC=C)C(=O)C2C31 (configuration not stated)	27	2	61*	-1	-4	0	72*	-10	Scp-1 Tm shift=-20
CC(=O)Nc1ccc(-c2ccnc3c2CC(C(=O)NCc2ccccc2)O3)cc1 (configuration not stated)	4	0	.	9	3	-1	.	.
SMILES	DNMT1 block	LMPTP inh	Scp-1 inhibitor	SUMO1 PPI mod	Rpn11 block	STEP inh	Scp1 confirm	MG interference	others
O=C(O)c1ccc(COc2ccccc2/C=C2\NC(=O)N(Cc3ccc(F)cc3)C2=O)cc1	3	1	63*	-10	-3	2	66*	-10	Scp-1 Tm shift=3
Cc1ccc(NC(=O)C2CCN(S(=O)(=O)c3cc([N+](=O)[O-])ccc3Cl)CC2)nc1	8	-1	23	-24	5	1	.	.
O=C(CCN1C(=O)/C(=C/c2ccc3c(c2)OCO3)SC1=S)Nc1cccc(C(=O)O)c1	4	3	69*	0	22	7	78*	-9	Scp-1 Tm shift=11*
Cc1n[nH]c(C)c1CCNC(=O)C1CCC(=O)N(CCc2cccc(F)c2)C1 (configuration not stated)	2	0	-2	5	-2	-2	.	.
C=CCOc1ccc(/C=C\c2nc(O)c([N+](=O)[O-])c(=O)[nH]2)cc1OCC	19	1	99*	7	-8	6	45*	-14	Scp-1 Tm shift=4
O=C(COc1ccccc1F)Nc1ccc(S(=O)(=O)N2CCCC2)cc1	-1	0	4	1	-1	0	.	.
O=C(O)c1ccccc1C(=O)Nc1ccc(Oc2ccccc2)cc1	-1	0	-4	-3	-2	1	.	.
COc1ccccc1N1C(=O)S/C(=C\c2cc(C)n(C)c2C)C1=O	-5	1	1	-14	8	0	.	.
Cc1cc(C)n2nc(SCC(=O)N3CCC(C(=O)O)CC3)nc2n1	4	-4	3	-2	-1	-2	.	.
COc1ccc2[nH]cc(C(O)CN3CCC(C(N)=O)CC3)c2c1 (configuration not stated)	-3	1	71*	-2	0	0	2	-1
O=C1CNC(=O)/C1=C\N1CCN(C(c2ccccc2)c2ccccc2)CC1	-6	-3	55*	0	-2	2	-16	-9
OC[C@@H]1CN(Cc2ccco2)C[C@H](n2cnc3c(NCc4ccncc4)ncnc32)O1	-1	-1	.	-2	-3	4	.	.
Cn1nnnc1SCC1=C(C(=O)O)N2C(=O)C(NC(=O)Cn3nc(C(F)F)cc3C3CC3)C2SC1 (configuration not stated)	9	0	56*	2	6	3	61*	-13	Scp-1 Tm shift=1
